Results on eleven compounds are retold here after ChEMBL document CHEMBL1152473, “Synthesis, characterization and antibacterial activity of some triazole Mannich bases carrying diphenylsulfone moieties” (2009).

SMILES strings stand for the structures. In brackets after ≈: the same amount, converted by molar mass. Activity calls are given as the source filed them. The rule behind the calls is not given here. Bounds are passed on as bounds.

One assay has as its system Enterococcus faecalis. Kind of assay: Antibacterial activity against Enterococcus faecalis ATCC 19433 after 18 to 24 hrs by liquid broth method. The assay is classed as functional.
Details: not given
Put shortly:
(§1)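 Serial two-fold dilution in liquid broth in 96-well plates. Compounds were added from DMSO stock solutions to give final levels of 1024, 512, 256, 128, 64, 32, 16, 8, 4 and 2 (unit as printed unclear). Plates were incubated at 37 °C for 18–24 h.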
`COc1ccccc1/C=N/n1c(-c2ccc(S(=O)(=O)c3ccccc3)cc2)n[nH]c1=S`: the MIC (usually the lowest concentration found to suppress growth) was “inactive”.

Regarding `CCCn1c(-c2ccc(S(=O)(=O)c3ccc(Cl)cc3)cc2)nn(CN2CCOCC2)c1=S`, the lowest concentration to inhibit growth (MIC) was 1020 µg/mL (≈ 2080 µM).

As for `O=S(=O)(c1ccccc1)c1ccc(-c2nn(CN3CCOCC3)c(=S)n2/N=C/c2ccccc2)cc1`, 1020 µg/mL (≈ 1970 µM) was the least that counted as inhibitory (MIC).

`CCCn1c(S)nnc1-c1ccc(S(=O)(=O)c2ccc(Br)cc2)cc1`: the MIC is above 1020 µg/mL.

`Nn1c(-c2ccc(S(=O)(=O)c3ccc(Cl)cc3)cc2)n[nH]c1=S`: the MIC entry was “inactive”.

Consider `COc1ccccc1/C=N/n1c(-c2ccc(S(=O)(=O)c3ccccc3)cc2)nn(CN2CCOCC2)c1=S`, for which the MIC was above 1020 µg/mL.

Regarding `O=S(=O)(c1ccc(Cl)cc1)c1ccc(-c2nn(CN3CCOCC3)c(=S)n2/N=C/c2ccccc2)cc1`, the MIC came to 512 µg/mL (≈ 924 µM).

Consider `O=S(=O)(c1ccccc1)c1ccc(-c2n[nH]c(=S)n2/N=C/c2ccccc2)cc1`, for which the MIC entry is “inactive”.

Turning to `CCCn1c(S)nnc1-c1ccc(S(=O)(=O)c2ccccc2)cc1`, the MIC was above 1020 µg/mL.

As to `O=S(=O)(c1ccccc1)c1ccc(-c2n[nH]c(=S)n2/N=C/c2ccco2)cc1`, the MIC result is “inactive”.

`Nn1c(-c2ccc(S(=O)(=O)c3ccccc3)cc2)n[nH]c1=S`: the MIC was above 1020 µg/mL.

Another assay has as its system Staphylococcus aureus. In words: Antibacterial activity against Staphylococcus aureus ATCC 12600 after 18 to 24 hrs by liquid broth method.
Details: not given
Type of assay: functional. Put shortly:
as §1
Take `COc1ccccc1/C=N/n1c(-c2ccc(S(=O)(=O)c3ccccc3)cc2)n[nH]c1=S`: the minimum inhibitory concentration (MIC) was 128 µg/mL (≈ 284 µM).

For `CCCn1c(-c2ccc(S(=O)(=O)c3ccc(Cl)cc3)cc2)nn(CN2CCOCC2)c1=S`, the MIC result was “inactive”.

Compound `O=S(=O)(c1ccccc1)c1ccc(-c2nn(CN3CCOCC3)c(=S)n2/N=C/c2ccccc2)cc1` came in with a minimal inhibitory concentration (MIC) of 512 µg/mL (≈ 985 µM).

The compound `CCCn1c(S)nnc1-c1ccc(S(=O)(=O)c2ccc(Br)cc2)cc1` displayed an MIC of 256 µg/mL (≈ 584 µM).

The compound `Nn1c(-c2ccc(S(=O)(=O)c3ccc(Cl)cc3)cc2)n[nH]c1=S` registered an MIC of 1020 µg/mL (≈ 2790 µM).

On to `COc1ccccc1/C=N/n1c(-c2ccc(S(=O)(=O)c3ccccc3)cc2)nn(CN2CCOCC2)c1=S`, for which the MIC turned out to be 512 µg/mL (≈ 931 µM).

`O=S(=O)(c1ccc(Cl)cc1)c1ccc(-c2nn(CN3CCOCC3)c(=S)n2/N=C/c2ccccc2)cc1` showed an MIC of 1020 µg/mL (≈ 1850 µM).

On to `O=S(=O)(c1ccccc1)c1ccc(-c2n[nH]c(=S)n2/N=C/c2ccccc2)cc1`, for which it took 512 µg/mL (≈ 1220 µM) to inhibit growth (MIC).

Turning to `CCCn1c(S)nnc1-c1ccc(S(=O)(=O)c2ccccc2)cc1`, the MIC is above 1020 µg/mL.

With `O=S(=O)(c1ccccc1)c1ccc(-c2n[nH]c(=S)n2/N=C/c2ccco2)cc1`, the MIC was 512 µg/mL (≈ 1250 µM).

The compound `Nn1c(-c2ccc(S(=O)(=O)c3ccccc3)cc2)n[nH]c1=S` showed an MIC of 512 µg/mL (≈ 1540 µM).

The subject of the next assay is Staphylococcus epidermidis. Kind of assay: Antibacterial activity against Staphylococcus epidermidis ATCC 14990 after 18 to 24 hrs by liquid broth method. Type of assay: functional.
Details: not given
Put shortly: as §1
Turning to `COc1ccccc1/C=N/n1c(-c2ccc(S(=O)(=O)c3ccccc3)cc2)n[nH]c1=S`, the MIC result is “inactive”.

On to `CCCn1c(-c2ccc(S(=O)(=O)c3ccc(Cl)cc3)cc2)nn(CN2CCOCC2)c1=S`, for which the MIC entry is “inactive”.

Turning to `O=S(=O)(c1ccccc1)c1ccc(-c2nn(CN3CCOCC3)c(=S)n2/N=C/c2ccccc2)cc1`, the MIC result was “inactive”.

Turning to `CCCn1c(S)nnc1-c1ccc(S(=O)(=O)c2ccc(Br)cc2)cc1`, the MIC entry was “inactive”.

The compound `Nn1c(-c2ccc(S(=O)(=O)c3ccc(Cl)cc3)cc2)n[nH]c1=S` gave an MIC of 512 µg/mL (≈ 1400 µM).

`COc1ccccc1/C=N/n1c(-c2ccc(S(=O)(=O)c3ccccc3)cc2)nn(CN2CCOCC2)c1=S`: the MIC result is “inactive”.

`O=S(=O)(c1ccc(Cl)cc1)c1ccc(-c2nn(CN3CCOCC3)c(=S)n2/N=C/c2ccccc2)cc1`: the MIC result was “inactive”.

Consider `O=S(=O)(c1ccccc1)c1ccc(-c2n[nH]c(=S)n2/N=C/c2ccccc2)cc1`, for which the MIC is above 1020 µg/mL.

For the compound `CCCn1c(S)nnc1-c1ccc(S(=O)(=O)c2ccccc2)cc1`, the MIC is above 1020 µg/mL.

`O=S(=O)(c1ccccc1)c1ccc(-c2n[nH]c(=S)n2/N=C/c2ccco2)cc1`: the MIC result was “inactive”.

With `Nn1c(-c2ccc(S(=O)(=O)c3ccccc3)cc2)n[nH]c1=S`, the MIC was found to be 128 µg/mL (≈ 385 µM).

The next assay deals with Bacillus subtilis. In words: Antibacterial activity against Bacillus subtilis ATCC 6633 after 18 to 24 hrs by liquid broth method. Type of assay: functional.
Details: not given
Put shortly:
as §1
Turning to `COc1ccccc1/C=N/n1c(-c2ccc(S(=O)(=O)c3ccccc3)cc2)n[nH]c1=S`, the MIC worked out at 128 µg/mL (≈ 284 µM).

`CCCn1c(-c2ccc(S(=O)(=O)c3ccc(Cl)cc3)cc2)nn(CN2CCOCC2)c1=S` registered an MIC above 1020 µg/mL.

Consider `O=S(=O)(c1ccccc1)c1ccc(-c2nn(CN3CCOCC3)c(=S)n2/N=C/c2ccccc2)cc1`, for which 512 µg/mL (≈ 985 µM) was the least that counted as inhibitory (MIC).

The compound `CCCn1c(S)nnc1-c1ccc(S(=O)(=O)c2ccc(Br)cc2)cc1` gave an MIC of 1020 µg/mL (≈ 2340 µM).

The compound `Nn1c(-c2ccc(S(=O)(=O)c3ccc(Cl)cc3)cc2)n[nH]c1=S` gave an MIC of 1020 µg/mL (≈ 2790 µM).

As to `COc1ccccc1/C=N/n1c(-c2ccc(S(=O)(=O)c3ccccc3)cc2)nn(CN2CCOCC2)c1=S`, the MIC is 512 µg/mL (≈ 931 µM).

Consider `O=S(=O)(c1ccc(Cl)cc1)c1ccc(-c2nn(CN3CCOCC3)c(=S)n2/N=C/c2ccccc2)cc1`, for which the MIC entry is “inactive”.

In the case of `O=S(=O)(c1ccccc1)c1ccc(-c2n[nH]c(=S)n2/N=C/c2ccccc2)cc1`, the MIC result was “inactive”.

For the compound `CCCn1c(S)nnc1-c1ccc(S(=O)(=O)c2ccccc2)cc1`, the MIC was above 1020 µg/mL.

In the case of `O=S(=O)(c1ccccc1)c1ccc(-c2n[nH]c(=S)n2/N=C/c2ccco2)cc1`, the MIC entry was “inactive”.

`Nn1c(-c2ccc(S(=O)(=O)c3ccccc3)cc2)n[nH]c1=S` had an MIC of 1020 µg/mL (≈ 3080 µM).

The subject of the next assay is Acinetobacter baumannii. In words: Antibacterial activity against Acinetobacter baumannii ATCC 19606 after 18 to 24 hrs by liquid broth method. The assay is classed as functional. The settings on record: ATCC 19606 = CIP 70.34 = JCM 6841. Summed up:
as §1
In the case of `COc1ccccc1/C=N/n1c(-c2ccc(S(=O)(=O)c3ccccc3)cc2)n[nH]c1=S`, the MIC was found to be 256 µg/mL (≈ 568 µM).

Compound `CCCn1c(-c2ccc(S(=O)(=O)c3ccc(Cl)cc3)cc2)nn(CN2CCOCC2)c1=S` had an MIC above 1020 µg/mL.

`O=S(=O)(c1ccccc1)c1ccc(-c2nn(CN3CCOCC3)c(=S)n2/N=C/c2ccccc2)cc1` came in with a minimum inhibitory concentration (MIC) above 1020 µg/mL.

The compound `CCCn1c(S)nnc1-c1ccc(S(=O)(=O)c2ccc(Br)cc2)cc1` showed an MIC of 1020 µg/mL (≈ 2340 µM).

With `Nn1c(-c2ccc(S(=O)(=O)c3ccc(Cl)cc3)cc2)n[nH]c1=S`, the MIC is 128 µg/mL (≈ 349 µM).

For the compound `COc1ccccc1/C=N/n1c(-c2ccc(S(=O)(=O)c3ccccc3)cc2)nn(CN2CCOCC2)c1=S`, inhibition of growth (MIC) required 512 µg/mL (≈ 931 µM).

With `O=S(=O)(c1ccc(Cl)cc1)c1ccc(-c2nn(CN3CCOCC3)c(=S)n2/N=C/c2ccccc2)cc1`, it took 1020 µg/mL (≈ 1850 µM) to inhibit growth (MIC).

The compound `O=S(=O)(c1ccccc1)c1ccc(-c2n[nH]c(=S)n2/N=C/c2ccccc2)cc1` returned an MIC above 1020 µg/mL.

Consider `CCCn1c(S)nnc1-c1ccc(S(=O)(=O)c2ccccc2)cc1`, for which the MIC is above 1020 µg/mL.

`O=S(=O)(c1ccccc1)c1ccc(-c2n[nH]c(=S)n2/N=C/c2ccco2)cc1`: the MIC is 128 µg/mL (≈ 312 µM).

`Nn1c(-c2ccc(S(=O)(=O)c3ccccc3)cc2)n[nH]c1=S` showed an MIC of 512 µg/mL (≈ 1540 µM).

Another assay concerns Citrobacter freundii. Kind of assay: Antibacterial activity against Citrobacter freundii ATCC 8090 after 18 to 24 hrs by liquid broth method.
Details: not given
The assay is classed as functional. Put shortly:
as §1
On to `COc1ccccc1/C=N/n1c(-c2ccc(S(=O)(=O)c3ccccc3)cc2)n[nH]c1=S`, for which the MIC result was “inactive”.

Take `CCCn1c(-c2ccc(S(=O)(=O)c3ccc(Cl)cc3)cc2)nn(CN2CCOCC2)c1=S`: the lowest concentration to inhibit growth (MIC) was 256 µg/mL (≈ 519 µM).

`O=S(=O)(c1ccccc1)c1ccc(-c2nn(CN3CCOCC3)c(=S)n2/N=C/c2ccccc2)cc1` had an MIC above 1020 µg/mL.

`CCCn1c(S)nnc1-c1ccc(S(=O)(=O)c2ccc(Br)cc2)cc1` came in with an MIC of 256 µg/mL (≈ 584 µM).

In the case of `Nn1c(-c2ccc(S(=O)(=O)c3ccc(Cl)cc3)cc2)n[nH]c1=S`, inhibition of growth (MIC) required 1020 µg/mL (≈ 2790 µM).

Take `COc1ccccc1/C=N/n1c(-c2ccc(S(=O)(=O)c3ccccc3)cc2)nn(CN2CCOCC2)c1=S`: the MIC entry is “inactive”.

In the case of `O=S(=O)(c1ccc(Cl)cc1)c1ccc(-c2nn(CN3CCOCC3)c(=S)n2/N=C/c2ccccc2)cc1`, the MIC result is “inactive”.

On to `O=S(=O)(c1ccccc1)c1ccc(-c2n[nH]c(=S)n2/N=C/c2ccccc2)cc1`, for which the MIC entry was “inactive”.

`CCCn1c(S)nnc1-c1ccc(S(=O)(=O)c2ccccc2)cc1` displayed an MIC above 1020 µg/mL.

Consider `O=S(=O)(c1ccccc1)c1ccc(-c2n[nH]c(=S)n2/N=C/c2ccco2)cc1`, for which the MIC result was “inactive”.

Turning to `Nn1c(-c2ccc(S(=O)(=O)c3ccccc3)cc2)n[nH]c1=S`, the MIC was above 1020 µg/mL.

In the next assay the test system is Pseudomonas aeruginosa. Kind of assay: Antibacterial activity against Pseudomonas aeruginosa ATCC 9027 after 18 to 24 hrs by liquid broth method. The assay is classed as functional.
Details: not given
Summed up: as §1
`COc1ccccc1/C=N/n1c(-c2ccc(S(=O)(=O)c3ccccc3)cc2)n[nH]c1=S` displayed an MIC of 512 µg/mL (≈ 1140 µM).

On to `CCCn1c(-c2ccc(S(=O)(=O)c3ccc(Cl)cc3)cc2)nn(CN2CCOCC2)c1=S`, for which the MIC is above 1020 µg/mL.

`O=S(=O)(c1ccccc1)c1ccc(-c2nn(CN3CCOCC3)c(=S)n2/N=C/c2ccccc2)cc1` came in with an MIC above 1020 µg/mL.

For `CCCn1c(S)nnc1-c1ccc(S(=O)(=O)c2ccc(Br)cc2)cc1`, the MIC result is “inactive”.

Regarding `Nn1c(-c2ccc(S(=O)(=O)c3ccc(Cl)cc3)cc2)n[nH]c1=S`, the MIC entry was “inactive”.

With `COc1ccccc1/C=N/n1c(-c2ccc(S(=O)(=O)c3ccccc3)cc2)nn(CN2CCOCC2)c1=S`, the MIC was above 1020 µg/mL.

The compound `O=S(=O)(c1ccc(Cl)cc1)c1ccc(-c2nn(CN3CCOCC3)c(=S)n2/N=C/c2ccccc2)cc1` registered an MIC of 1020 µg/mL (≈ 1850 µM).

Compound `O=S(=O)(c1ccccc1)c1ccc(-c2n[nH]c(=S)n2/N=C/c2ccccc2)cc1` registered an MIC of 1020 µg/mL (≈ 2440 µM).

`CCCn1c(S)nnc1-c1ccc(S(=O)(=O)c2ccccc2)cc1` had an MIC above 1020 µg/mL.

`O=S(=O)(c1ccccc1)c1ccc(-c2n[nH]c(=S)n2/N=C/c2ccco2)cc1` displayed an MIC of 256 µg/mL (≈ 624 µM).

Compound `Nn1c(-c2ccc(S(=O)(=O)c3ccccc3)cc2)n[nH]c1=S` had an MIC above 1020 µg/mL.
